According to ChEMBL document CHEMBL2321851, “Synthesis and biological evaluation of novel coumarin-pyrazoline hybrids endowed with phenylsulfonyl moiety as antitumor agents” (Eur J Med Chem, 2013):
The source made the active and inactive calls. No cut-off for these calls is given here.

Tests used:
[1] = test system: A498; experiment: Growth inhibition of human A498 cells at 10 uM after 48 hrs by sulforhodamine B assay; assay type: functional, cell-based
Procedure, shortened: (§1)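 Single-dose primary screen at 10^-5 M across the ~60-line panel grown in RPMI 1640 with 5% FBS and 2 mM glutamine, 48 h exposure at 37 °C. Cells TCA-fixed and SRB-stained, absorbance at 515 nm. Output is percent growth of treated versus untreated control cells.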

[2] = test system: MDA-MB-435; experiment: Growth inhibition of human MDA-MB-435 cells at 10 uM after 48 hrs by sulforhodamine B assay; assay type: functional, cell-based
Procedure, shortened: (§2)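 NCI-60 one-dose primary screen at 10^-5 M. Cells grown in RPMI 1640 with 5% FBS and 2 mM L-glutamine and plated by doubling time. Preincubated 24 h at 37 °C under 5% CO2. Drug exposure 48 h. Cells fixed with cold TCA and stained with 0.4% SRB; absorbance read at 515 nm. Reported as percent growth of treated versus untreated control.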

[3] = test system: LOX IMVI; experiment: Growth inhibition of human LOXIMVI cells at 10 uM after 48 hrs by sulforhodamine B assay; assay type: functional, cell-based; procedure, shortened: as §1
[4] = test system: SNB-19; experiment: Growth inhibition of human SNB19 cells at 10 uM after 48 hrs by sulforhodamine B assay; assay type: functional, cell-based; procedure, shortened: as §2
[5] = test system: SF-268; experiment: Growth inhibition of human SF268 cells at 10 uM after 48 hrs by sulforhodamine B assay; assay type: functional, cell-based; procedure, shortened: as §2
[6] = test system: HCT-116; experiment: Growth inhibition of human HCT116 cells at 10 uM after 48 hrs by sulforhodamine B assay; assay type: functional, cell-based; procedure, shortened: as §1
[7] = test system: NCI-H23; experiment: Growth inhibition of human NCI-H23 cells at 10 uM after 48 hrs by sulforhodamine B assay; assay type: functional, cell-based; procedure, shortened: as §2
[8] = test system: RPMI8266; experiment: Growth inhibition of human RPMI8266 cells at 10 uM after 48 hrs by sulforhodamine B assay; assay type: functional, cell-based; procedure, shortened: as §2
[9] = test system: K562; experiment: Growth inhibition of human K562 cells at 10 uM after 48 hrs by sulforhodamine B assay; assay type: functional, cell-based; procedure, shortened: as §1
[10] = biological target: PI3-kinase p110-alpha/p85-alpha (Homo sapiens) (UniProt P27986+P42336); experiment: Inhibition of PI3K p110alpha/p85alpha (unknown origin) at 50 uM by ADP-Glo assay; assay type: protein-complex assay
Procedure, shortened: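 Active PI3K p110α/p85α with peptide substrate, run in duplicate in kinase assay buffer. Stocks were 250 µM compound and 250 µM ATP (5 µl each in 25 µl). Reaction ran 30 min at 30 °C and was stopped with ADP-Glo reagent (40 min), then detection reagent (30 min), with luminescence read out. Blank lacked substrate and was subtracted; single-dose screen at 50 µM.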

| SMILES | growth inhibition (GI) [1] | growth inhibition (GI) [2] | growth inhibition (GI) [3] | growth inhibition (GI) [4] | growth inhibition (GI) [5] | growth inhibition (GI) [6] | growth inhibition (GI) [7] | growth inhibition (GI) [8] | growth inhibition (GI) [9] | inhibition [10] [%] |
| --- | --- | --- | --- | --- | --- | --- | --- | --- | --- | --- |
| COc1ccc2ccc(=O)oc2c1C1=NN(S(=O)(=O)c2ccccc2)C(c2cccs2)C1 (centres undefined) | inactive | inactive | inactive | inactive | inactive | inactive | inactive | inactive | inactive | < 5 |
| COc1ccc2ccc(=O)oc2c1C1=NN(S(=O)(=O)c2ccccc2)C(c2ccc(C)o2)C1 (centres undefined) | inactive | inactive | inactive | inactive | inactive | inactive | inactive | inactive | inactive | – |
| COc1ccc2ccc(=O)oc2c1C1=NN(S(=O)(=O)c2ccccc2)C(c2ccc(SC)cc2)C1 (centres undefined) | inactive | inactive | inactive | inactive | inactive | inactive | inactive | inactive | inactive | < 5 |
